Experimental data published in paper PMC11078286 (Therapeutic Drug Monitoring, 2024).

Assays:
CYP3A4 = conditions: preclinical data; cited from earlier work
EGFR/T790M = conditions: cited from earlier work
Long-term stability [1] = assay type: in vitro ADME, human; conditions: plasma, Long-term (−80 degrees) for 30 d, n = 6
Procedure, shortened: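 QC samples were stored at −80°C for 30 days before analysis. Plasma (20 µL) with I.S. (30 ng/mL) was precipitated with 150 µL water and 650 µL ACN, vortexed 5 min and centrifuged at 15,000g for 10 min. A hemaPEN DBS spot was extracted in 350 µL ACN with I.S. and centrifuged at 15,000g for 5 min. There were six replicates, 1 µL was injected for UHPLC-MS/MS MRM, and relative error was calculated versus nominal.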

Long-term stability [2] = assay type: in vitro ADME, human; conditions: DBS, Long-term (−80 degrees) for 30 d, n = 6
[3] = Bland–Altman comparison of plasma and hemaPEN DBS concentrations; assay type: in vivo, human; conditions: 15 patients with NSCLC
Procedure, shortened: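 Paired trough samples came from each patient: a finger-prick hemaPEN DBS, and venous EDTA blood drawn within 10 min that was spun at 2000g for 10 min, with plasma stored at −80°C. Both matrices were quantified by UHPLC-MS/MS, with AZ7550 calibrated using the labelled [¹³C²H₃] standard. Plasma and DBS values were compared by Bland–Altman analysis, with limits of agreement at ±1.96 SD of the mean difference.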

Autosampler [4] = assay type: in vitro ADME, human; conditions: plasma, n = 6
Autosampler [5] = assay type: in vitro ADME, human; conditions: DBS, n = 6
Procedure, shortened: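 DBS QC samples were made by filling hemaPEN capillaries from a blood drop onto precut disks and drying 1 hour at RT. Each spot (2.74 μL) was extracted in 350 µL ACN plus I.S. (30 ng/mL), vortexed, centrifuged at 15,000g, then shaken 1 hour at RT. Processed extracts were held in the autosampler at 4°C for 24 hours. Six replicates were read by UHPLC-MS/MS in positive MRM mode, with relative error taken against nominal.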

[6] = ref Rood et al, 30; cited from earlier work
Freeze–thaw stability [7] = assay type: in vitro ADME, human; conditions: DBS, 3 F/T cycles, n = 6
Procedure, shortened: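 QC samples were kept 8 hours at RT, then put through 3 freeze–thaw cycles: thaw 2 hours at RT, refreeze at −80°C for at least 12 hours. Plasma (20 µL) with I.S. was protein-precipitated with water/ACN and centrifuged 15,000g for 10 min. A DBS spot was extracted in ACN with I.S. and centrifuged 15,000g for 5 min. Six replicates were run on UHPLC-MS/MS, with relative error versus nominal.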

Freeze–thaw stability [8] = assay type: in vitro ADME, human; conditions: plasma, 3 F/T cycles, n = 6

C=CC(=O)Nc1cc(Nc2nccc(-c3cn(C)c4ccccc34)n2)c(OC)cc1N(C)CCN(C)C [Osimertinib]
Metabolizing enzyme (CYP3A4): principally metabolized by cytochrome P450 (CYP3A4) | Greater potency toward mutated EGFR/T790M than wild-type EGFR (EGFR/T790M): 200 × | Mean (measured concentration, stability) (Long-term stability [1]; nominal 1 ng/mL (LLOQ)): 1.15 | RE (stability) (Long-term stability [1]; nominal 1 ng/mL (LLOQ)): 15.47% | Mean (measured concentration, stability) (Long-term stability [1]; nominal 3 ng/mL (LQC)): 2.91 | RE (stability) (Long-term stability [1]; nominal 3 ng/mL (LQC)): −2.7% | Mean (measured concentration, stability) (Long-term stability [1]; nominal 30 ng/mL (MQC)): 29.39 | RE (stability) (Long-term stability [1]; nominal 30 ng/mL (MQC)): −2.02% | Mean (measured concentration, stability) (Long-term stability [1]; nominal 270 ng/mL (HQC)): 270.31 | RE (stability) (Long-term stability [1]; nominal 270 ng/mL (HQC)): 0.11% | Mean (measured concentration, stability) (Long-term stability [2]; nominal 1 ng/mL (LLOQ)): 1.1 | RE (stability) (Long-term stability [2]; nominal 1 ng/mL (LLOQ)): 10.68% | Mean (measured concentration, stability) (Long-term stability [2]; nominal 3 ng/mL (LQC)): 2.91 | RE (stability) (Long-term stability [2]; nominal 3 ng/mL (LQC)): 0.14% | Mean (measured concentration, stability) (Long-term stability [2]; nominal 30 ng/mL (MQC)): 30.08 | RE (stability) (Long-term stability [2]; nominal 30 ng/mL (MQC)): −2.18% | Mean (measured concentration, stability) (Long-term stability [2]; nominal 270 ng/mL (HQC)): 269.97 | RE (stability) (Long-term stability [2]; nominal 270 ng/mL (HQC)): 0.71% | Mean concentration difference between plasma and hemaPEN DBS (Bland–Altman) [3]: 0.4% | Mean (measured concentration, stability) (Autosampler [4]; nominal 1 ng/mL (LLOQ)): 1.04 | RE (stability) (Autosampler [4]; nominal 1 ng/mL (LLOQ)): 7.21% | Mean (measured concentration, stability) (Autosampler [4]; nominal 3 ng/mL (LQC)): 2.96 | RE (stability) (Autosampler [4]; nominal 3 ng/mL (LQC)): −1.01% | Mean (measured concentration, stability) (Autosampler [4]; nominal 30 ng/mL (MQC)): 29.32 | RE (stability) (Autosampler [4]; nominal 30 ng/mL (MQC)): −2.3% | Mean (measured concentration, stability) (Autosampler [4]; nominal 270 ng/mL (HQC)): 279.56 | RE (stability) (Autosampler [4]; nominal 270 ng/mL (HQC)): 0.58% | Mean (measured concentration, stability) (Autosampler [5]; nominal 1 ng/mL (LLOQ)): 1.07 | RE (stability) (Autosampler [5]; nominal 1 ng/mL (LLOQ)): 7.15% | Mean (measured concentration, stability) (Autosampler [5]; nominal 3 ng/mL (LQC)): 2.96 | RE (stability) (Autosampler [5]; nominal 3 ng/mL (LQC)): −1.11% | Mean (measured concentration, stability) (Autosampler [5]; nominal 30 ng/mL (MQC)): 29.31 | RE (stability) (Autosampler [5]; nominal 30 ng/mL (MQC)): −2.7% | Mean (measured concentration, stability) (Autosampler [5]; nominal 270 ng/mL (HQC)): 271.88 | RE (stability) (Autosampler [5]; nominal 270 ng/mL (HQC)): 0.69% | Degradation at RT [6]: rapid degradation | Mean (measured concentration, stability) (Freeze–thaw stability [7]; nominal 1 ng/mL (LLOQ)): 1.06 | RE (stability) (Freeze–thaw stability [7]; nominal 1 ng/mL (LLOQ)): 8.95% | Mean (measured concentration, stability) (Freeze–thaw stability [7]; nominal 3 ng/mL (LQC)): 3.01 | RE (stability) (Freeze–thaw stability [7]; nominal 3 ng/mL (LQC)): −0.43% | Mean (measured concentration, stability) (Freeze–thaw stability [7]; nominal 30 ng/mL (MQC)): 29.34 | RE (stability) (Freeze–thaw stability [7]; nominal 30 ng/mL (MQC)): −2.24% | Mean (measured concentration, stability) (Freeze–thaw stability [7]; nominal 270 ng/mL (HQC)): 271.92 | RE (stability) (Freeze–thaw stability [7]; nominal 270 ng/mL (HQC)): 0.24% | Mean (measured concentration, stability) (Freeze–thaw stability [8]; nominal 1 ng/mL (LLOQ)): 1.14 | RE (stability) (Freeze–thaw stability [8]; nominal 1 ng/mL (LLOQ)): 10.47% | Mean (measured concentration, stability) (Freeze–thaw stability [8]; nominal 3 ng/mL (LQC)): 3.02 | RE (stability) (Freeze–thaw stability [8]; nominal 3 ng/mL (LQC)): 0.07% | Mean (measured concentration, stability) (Freeze–thaw stability [8]; nominal 30 ng/mL (MQC)): 28.84 | RE (stability) (Freeze–thaw stability [8]; nominal 30 ng/mL (MQC)): −3.85% | Mean (measured concentration, stability) (Freeze–thaw stability [8]; nominal 270 ng/mL (HQC)): 269.25 | RE (stability) (Freeze–thaw stability [8]; nominal 270 ng/mL (HQC)): −0.27%
